{
  "source": "ChEMBL document CHEMBL1151755",
  "about": "“Crystal structure of the peroxisome proliferator-activated receptor gamma (PPARgamma) ligand binding domain complexed with a novel partial agonist: a new region of the hydrophobic pocket could be exploited for drug design” (J Med Chem, 2008)",
  "key": {"[1]": {"molecular_target": "T1, Oxysterols receptor LXR-alpha (Homo sapiens) (UniProt Q13133)", "T1 sequence (whole entry)": "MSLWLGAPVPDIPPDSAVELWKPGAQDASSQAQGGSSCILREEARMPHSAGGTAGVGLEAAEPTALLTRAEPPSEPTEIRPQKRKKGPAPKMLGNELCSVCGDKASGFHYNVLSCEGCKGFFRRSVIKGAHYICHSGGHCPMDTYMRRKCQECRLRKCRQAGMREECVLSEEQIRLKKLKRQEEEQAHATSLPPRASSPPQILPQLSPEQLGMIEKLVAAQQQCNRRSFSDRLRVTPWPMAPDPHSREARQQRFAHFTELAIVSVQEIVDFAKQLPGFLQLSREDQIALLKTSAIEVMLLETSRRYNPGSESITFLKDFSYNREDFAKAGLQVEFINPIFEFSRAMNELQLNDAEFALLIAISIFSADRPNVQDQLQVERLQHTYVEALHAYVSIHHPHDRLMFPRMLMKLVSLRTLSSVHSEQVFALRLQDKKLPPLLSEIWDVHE", "assay": "Increase in transcriptional activity of LXRalpha ligand binding domain expressed in human Hep G2 cells co-transfected with Gal4-DBD by luciferase reporter gene assay", "format": "cell-based", "conditions": "HepG2", "summary_of_the_method": "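HepG2 cells transfected for 4 h by calcium phosphate coprecipitation with 100 ng pGal4UAS-luciferase, 50 ng Gal4-LBD receptor vector and 300 ng CMV-β-galactosidase plasmid for normalization. Cells were washed in PBS, then refed with serum-free DMEM/F-12 containing penicillin/streptomycin and compound or 0.1% ethanol vehicle for 20 h. Luciferase read-out was normalized to β-galactosidase. Experiments were repeated at least three times.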"}, "[2]": {"molecular_target": "T2, Peroxisome proliferator-activated receptor alpha (Homo sapiens) (UniProt Q07869)", "T2 sequence (whole entry)": "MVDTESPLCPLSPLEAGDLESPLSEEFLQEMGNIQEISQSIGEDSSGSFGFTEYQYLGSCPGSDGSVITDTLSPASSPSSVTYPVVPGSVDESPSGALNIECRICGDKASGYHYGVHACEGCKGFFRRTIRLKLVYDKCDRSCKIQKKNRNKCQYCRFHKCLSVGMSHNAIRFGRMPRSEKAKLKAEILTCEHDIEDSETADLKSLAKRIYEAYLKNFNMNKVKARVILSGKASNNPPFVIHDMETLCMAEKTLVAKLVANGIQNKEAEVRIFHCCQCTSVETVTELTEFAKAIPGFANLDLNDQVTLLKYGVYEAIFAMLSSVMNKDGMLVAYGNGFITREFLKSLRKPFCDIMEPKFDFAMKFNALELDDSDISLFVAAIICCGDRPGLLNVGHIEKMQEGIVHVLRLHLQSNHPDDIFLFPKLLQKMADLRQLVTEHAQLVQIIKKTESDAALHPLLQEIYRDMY", "assay": "Agonist activity at human PPARalpha ligand binding domain expressed in human Hep G2 cells co-transfected with Gal4-DBD by luciferase reporter gene assay", "format": "cell-based", "conditions": "HepG2", "summary_of_the_method": "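Gal4-LBD fusion vector (50 ng) was co-transfected with pGal4UAS-luciferase (100 ng) and pCMVβ β-galactosidase normalizer (300 ng) into HepG2 cells by calcium phosphate for 4 h. Cells were washed, then given serum-free DMEM/F-12 with ligand or 0.1% ethanol vehicle for 20 h. Luciferase was normalized to β-galactosidase.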"}},
  "note": "The source made the active and inactive calls. The calls are words filed in the database; no cut-off is given here.",
  "data": [
    {"smiles": "O=C(O)[C@H](Cc1ccccc1)Oc1ccc(-c2ccccc2)cc1", "values": [
      {"measurement": "Activity", "setting": "[1]", "result": "inactive"}
    ]},
    {"smiles": "O=C(O)[C@@H](Cc1ccccc1)Oc1ccc(-c2ccccc2)cc1", "values": [
      {"measurement": "Activity", "setting": "[2]", "result": "inactive"}
    ]}
  ]
}
